pIC50: −log10 of the molar value. Calls of active or inactive are those of the source. The calls are words filed in the database; no cut-off is given here.

The pIC50 is the IC50 on a negative log10 scale, so that one unit is a factor of ten. By half-life is commonly meant the time in which the quantity being followed falls by half. High values mean slow loss, low ones fast loss. As a reminder, the bioavailability is the share of a dose that reaches the circulation, judged against a reference dose that is usually intravenous. Low readings indicate little systemic uptake, high ones much systemic uptake. What is called Kp is the ratio of the level in a tissue or fluid to that in plasma or blood.

Series [1] has as its target T1, Corticotropin-releasing factor receptor 1 (Homo sapiens, UniProt P34998).
T1 sequence (P34998 whole entry): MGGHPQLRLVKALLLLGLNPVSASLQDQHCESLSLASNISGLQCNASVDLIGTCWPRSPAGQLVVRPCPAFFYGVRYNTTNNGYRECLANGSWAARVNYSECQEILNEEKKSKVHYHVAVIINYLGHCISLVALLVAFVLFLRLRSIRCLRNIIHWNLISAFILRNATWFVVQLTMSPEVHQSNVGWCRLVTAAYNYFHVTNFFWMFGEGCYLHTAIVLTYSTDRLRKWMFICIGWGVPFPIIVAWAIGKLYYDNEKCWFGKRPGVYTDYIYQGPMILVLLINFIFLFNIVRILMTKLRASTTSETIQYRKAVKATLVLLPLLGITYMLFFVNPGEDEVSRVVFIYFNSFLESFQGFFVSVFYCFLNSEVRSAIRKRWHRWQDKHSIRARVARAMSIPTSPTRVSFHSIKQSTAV
Briefly: Displacement of [125I]sauvagine from human recombinant CRF1 receptor expressed in CHO cells. Type of series: cell-based. On the technique in general: Displacement assays read how much labelled ligand stays bound in the presence of the test substance.

The nature of series [2]: Plasma clearance in rat at 1 mg/kg, iv or 10 mg/kg, po. It is filed as ADME, organism-based.
Series [3] is described as follows: Plasma clearance in marmoset at 1 mg/kg, iv or 10 mg/kg, po. Type of series: ADME, organism-based, Callithrix jacchus.
Series [4] in a line: Half life in marmoset at 1 mg/kg, iv or 10 mg/kg, po. Type of series: ADME, organism-based, Callithrix jacchus. To be noted: in vivo.
Series [5] has as its system Meriones unguiculatus. Briefly: Anxiolytic activity in Mongolian gerbils forepaw treading model assessed as reduction of time spent in CRF-induced piano playing behavior at 30 mg/kg, po administered 360 mins before CRF challenge. It is filed as functional, organism-based. More on the design: dose 30 mg/kg.
A short description of series [6]: Oral bioavailability in marmoset at 10 mg/kg. Type of series: ADME, organism-based, Callithrix jacchus. To be noted: in vivo.
For another series, the system named is Rattus norvegicus. Briefly: Anxiolytic activity in ip dosed ultrasonic vocalization rat model assessed as reduction of vocalization duration administered 30 mins before ultrasonic vocalizations. It is filed as functional, organism-based.
Series [7] is described as follows: Volume of distribution at steady state in marmoset at 1 mg/kg, iv or 10 mg/kg, po. Type of series: ADME, organism-based, Callithrix jacchus. To be noted: in vivo, read-out: Vdss.
Series [8] concerns Meriones unguiculatus. Briefly: Anxiolytic activity in Mongolian gerbils forepaw treading model assessed as reduction of time spent in CRF-induced piano playing behavior at 30 mg/kg, po administered 180 mins before CRF challenge. Type of series: functional, organism-based. More on the design: dose 30 mg/kg.
In series [9] the test system is Callithrix jacchus. Kind of series: Anxiolytic activity in po dosed marmoset assessed as reduction of number of postures by marmoset human threat test. Type of series: functional, organism-based.
The subject of series [10] is Meriones unguiculatus. Briefly: Anxiolytic activity in po dosed Mongolian gerbils forepaw treading model assessed as reduction of time spent in CRF-induced piano playing behavior administered 1 hr before CRF challenge. It is filed as functional, organism-based.
Series [11] is described as follows: Half life in rat at 1 mg/kg, iv or 10 mg/kg, po. It is filed as ADME, organism-based. To be noted: in vivo.
In series [12] the target is T2, Corticotropin-releasing factor receptor 2 (Homo sapiens) (UniProt Q13324).
T2 sequence (whole entry): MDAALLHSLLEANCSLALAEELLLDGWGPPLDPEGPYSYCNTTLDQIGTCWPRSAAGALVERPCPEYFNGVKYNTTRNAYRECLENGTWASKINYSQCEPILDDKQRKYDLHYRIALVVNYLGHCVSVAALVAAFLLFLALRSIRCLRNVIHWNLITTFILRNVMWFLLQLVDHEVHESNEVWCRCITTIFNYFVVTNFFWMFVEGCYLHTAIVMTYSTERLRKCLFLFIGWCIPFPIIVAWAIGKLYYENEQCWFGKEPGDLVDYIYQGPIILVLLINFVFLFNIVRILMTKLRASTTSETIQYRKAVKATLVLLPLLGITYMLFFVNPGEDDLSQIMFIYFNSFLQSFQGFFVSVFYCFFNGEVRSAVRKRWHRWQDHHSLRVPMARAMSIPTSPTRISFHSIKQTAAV
Briefly: Antagonist activity at human CRF2 receptor expressed in CHO cells assessed as effect on sauvagine-induced cAMP production. Type of series: functional, cell-based. The procedure, abridged:
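CHO cells expressing human CRF2 receptor; cAMP was stimulated with 0.5 nM sauvagine, and the antagonist was tested at concentrations up to 10 µM.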
(Changes in cAMP serve as a functional read-out for many G protein-coupled receptors.)

The subject of series [13] is Callithrix jacchus. Briefly: Toxic sedative effect in po dosed marmoset assessed as effect on number of physiological jumps. Type of series: toxicity, organism-based. To be noted: in vivo.
Series [14] has as its system Meriones unguiculatus. Briefly: Anxiolytic activity in Mongolian gerbils forepaw treading model assessed as reduction of time spent in CRF-induced piano playing behavior at 30 mg/kg, po administered 60 mins before CRF challenge. More on the design: dose 30 mg/kg. It is filed as functional, organism-based.
Series [15] is described as follows: Ratio of drug level in brain to plasma in gerbil at 10 mg/kg, po after 1 hr. To be noted: gerbillinae, brain and plasma. Further details: dose 10 mg/kg, route oral. It is filed as ADME, organism-based.
Series [16] can be described thus: Ratio of drug level in brain to plasma in rat at 1 mg/kg, iv after 1 hr. More on the design: dose 1 mg/kg, route intravenous. To be noted: brain and plasma. Type of series: ADME, organism-based.
A short description of series [17]: Volume of distribution at steady state in rat at 1 mg/kg, iv or 10 mg/kg, po. It is filed as ADME, organism-based. To be noted: in vivo, read-out: Vdss.
A short description of series [18]: Oral bioavailability in rat at 10 mg/kg. It is filed as ADME, organism-based. To be noted: in vivo.
The target of series [19] is T1, Corticotropin-releasing factor receptor 1. Briefly: Antagonist activity at human CRF1 receptor expressed in CHO cells assessed as effect on sauvagine-induced cAMP production. It is filed as functional, cell-based. To be noted: read-out: pA2 (converted). The procedure, abridged: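 CHO cells transfected with human CRF1 receptor; sauvagine concentration-response curves for cAMP were run with increasing antagonist concentrations and analysed by Schild plot (n = 6). Potency was taken as pA2, the concentration that doubles the sauvagine ED50. Antagonist alone, up to 10 µM, was also tested on cAMP without sauvagine.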

For `COc1ccc(N2CCc3c(-n4ccc(N5CCCNC5=O)n4)cc(C)nc32)c(C)c1`, in [1], the negative logarithm of the IC50 (pIC50) was 6.84.

Regarding `COc1ccc(N2CCc3c(-n4ccc(N5CCNS5(=O)=O)n4)cc(C)nc32)c(C)c1`, the pIC50 in series [1] was 6.51.

With `Cc1cc(-n2ccc(N3CCNC3=O)n2)c2c(n1)N(c1ccc(OC(F)(F)F)cc1C)CC2`, the pIC50 in series [1] is 7.17.

Turning to `CCc1cc(C#N)ccc1N1CCc2c(-n3ccc(N4CCNC4=O)n3)cc(C)nc21`, in [1], the pIC50 was 7.30.

With `CCOc1ccc(N2CCc3c(-n4ccc(N5CCNC5=O)n4)cc(C)nc32)c(C)c1`, the negative logarithm of the IC50 (pIC50) in series [1] was 6.50.

Regarding `COc1cc(-n2cccn2)ccc1N1CCc2c(-n3ccc(-n4cc[nH]c4=O)n3)cc(C)nc21`, in series [1], the pIC50 is 6.44.

On to `Cc1cc(-n2ccc(N3CCNC3=O)n2)c2c(n1)N(c1ccc(OC(C)C)cc1C)CC2`, for which the pIC50 in [1] is 5.91.

In the case of `COc1ccc(N2CCc3c(-n4ccc(N5CCCC5=O)n4)cc(C)nc32)c(C)c1`, in series [1], the negative-log IC50 (pIC50) was 6.91.

Consider `COc1ccc(N2CCc3c(-n4ccc(N5CCOC5=O)n4)cc(C)nc32)c(C)c1`, for which the pIC50 in series [1] was 5.71.

On to `Cc1cc(-n2ccc(N3CCNC3=O)n2)c2c(n1)N(c1ccc(-n3cccn3)cc1C)CC2`, for which the pIC50 in [1] is 6.43.

`Cc1cc(-n2ccc(N3CCNC3=O)n2)c2c(n1)N(c1ccc(C#N)cc1C(F)(F)F)CC2`: the negative logarithm of the IC50 (pIC50) in series [1] was 7.49.

With `COc1ccc(N2CCc3c(-n4ccc(N5CCNC5=O)n4)cc(C)nc32)c(C(F)F)c1`, the negative logarithm of the IC50 (pIC50) in series [1] is 7.25.

Regarding `Cc1cc(-n2ccc(N3CCNC3=O)n2)c2c(n1)N(c1ccc(Cl)cc1Cl)CC2`, the negative logarithm of the IC50 (pIC50) in series [1] is 6.80.

In the case of `Cc1cc(-n2ccc(-n3cc[nH]c3=O)n2)c2c(n1)N(c1ccc(C(F)(F)F)cc1C(F)(F)F)CC2`, the negative-log IC50 (pIC50) in [1] was 7.05.

As for `Cc1cc(-n2ccc(N3CCNC3=O)n2)c2c(n1)N(c1ccc(C#N)cc1OC(F)(F)F)CC2`, the pIC50 in series [1] was 6.92.

Consider `COc1ccc(N2CCc3c(-n4ccc(-n5cc[nH]c5=O)n4)cc(C)nc32)c(C)c1`, for which, in series [1], the pIC50 is 6.92.

Regarding `COc1ccc(N2CCc3c(-n4ccc(N5CCCS5(=O)=O)n4)cc(C)nc32)c(C)c1`, the negative-log IC50 (pIC50) in series [1] is 5.49.

For the molecule `COc1ccc(N2CCc3c(-n4ccc(N5CCN(C)C5=O)n4)cc(C)nc32)c(C)c1`, the negative-log IC50 (pIC50) in series [1] is 6.10.

In the case of `Cc1cc(-n2ccc(N3CCNC3=O)n2)c2c(n1)N(c1ccc(C#N)cc1C)CC2`, the pIC50 in [1] is 7.17.

`COc1ccc(N2CCc3c(-n4ccc(N5CCNC5=O)n4)cc(C)nc32)c(C)c1` [EMICERFONT]: the figures for the clearance in series [2] and in series [3] were 19 mL/min/kg and 16 mL/min/kg, respectively. Also, the half-life was 222 min in series [4] and 96 min in series [11]. The outcome in the series with Meriones unguiculatus [5], in the series on Meriones unguiculatus [8] and in the series with Meriones unguiculatus [14] was Active. Further, the figures for the bioavailability in [6] and in series [18] were 65% and 66%, respectively. For the same molecule, the Activity result in the series with Rattus norvegicus is “Dose-dependent effect”; in the series on Callithrix jacchus [9], “Dose-dependent effect”; in the series with Meriones unguiculatus [10] it was “Dose-dependent effect”; in the series with Callithrix jacchus [13] it was “Non-toxic”. Moreover, the Vd worked out at 4.7 L/kg in series [7] and 2.4 L/kg in series [17]. Further, the pIC50 in series [1] was 7.18. Moreover, the outcome in [12] was inactive. Besides, the Kp at 1 h was found to be 4.7 in series [15] and 3.7 in series [16]. Besides, in [19], the Kb is 72.4 nM.

Source of the values: ChEMBL document CHEMBL1140209, “Synthesis and pharmacological characterization of novel druglike corticotropin-releasing factor 1 antagonists” (J Med Chem, 2008).
